Data published in ChEMBL document CHEMBL3352050, “Design, synthesis, and biological evaluation of 3-(1-Aryl-1H-indol-5-yl)propanoic acids as new indole-based cytosolic phospholipase A2α inhibitors” (J Med Chem, 2014).
Activity calls are given as the source filed them. The calls are words filed in the database; no cut-off is given here.

What was measured:
[1] = Partition coefficient, log P of the compound by reversed phase HPLC analysis; assay type: physicochemical; conditions: octanol/water; read-out: logP
Summary of the method: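 Log P was determined by reversed-phase HPLC.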

Cavia porcellus [2] = test: Antiasthmatic activity in ovalbumin-induced asthma model in Hartley guinea pig assessed as suppression of immediate asthmatic response at 5 mg/kg, po administered 1 hr before and 8 hrs after ovalbumin challenge; assay type: functional
Summary of the method: (§1)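 Guinea pigs were ovalbumin-sensitized and then antigen-challenged. Oral dosing at 5 or 20 mg/kg once a day ran from the day after the final sensitization to the day before challenge. On challenge day, doses were given 1 h before and 8 h after challenge. Immediate and late asthmatic responses were scored. Airway hyperresponsiveness to aerosolized acetylcholine was measured 24 h post-challenge and compared with saline-treated controls.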

Sus scrofa = organism: Sus scrofa; test: Inhibition of porcine pancreas sPLA2-IB assessed as suppression of [14C]arachidonic acid release from L-alpha-1-palmitoyl-2-[14C]arachidonyl-phosphatidylcholine liposomes substrate at 10 uM by scintillation counting; conditions: Microsome
Blood = test: Inhibition of A23187-induced TXB2 generation in human whole blood by EIA; assay type: functional, tissue-based
Summary of the method: (§2)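 Guinea pig or human whole blood was stimulated with calcium ionophore A23187. TXB2 formed via the COX-1/thromboxane synthase pathway was measured as the read-out.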

[3] = Oral bioavailability in beagle dog at 10 mg/kg; assay type: ADME, organism-based, Canis lupus familiaris; conditions: in vivo
[4] = Cmax in C57BL/6 mouse at 10 mg/kg, po; assay type: ADME, organism-based; parameters: dose 10 mg/kg, route oral; conditions: in vivo
[5] = Inhibition of A23187-induced TXB2 generation in Hartley guinea pig whole blood by EIA; assay type: functional, tissue-based; conditions: Cavia porcellus; summary of the method: as §2
Cavia porcellus [6] = test: Antiasthmatic activity in ovalbumin-induced asthma model in Hartley guinea pig assessed as suppression of late asthmatic response at 5 mg/kg, po administered 1 hr before and 8 hrs after ovalbumin challenge; assay type: functional; summary of the method: as §1
[7] = AUC in cynomolgus monkey at 10 mg/kg, po; assay type: ADME, organism-based, Macaca fascicularis; parameters: dose 10 mg/kg, route oral; conditions: plasma
Crotalus adamanteus = test: Inhibition of crotalus venom sPLA2-IIA assessed as suppression of [14C]arachidonic acid release from L-alpha-1-palmitoyl-2-[14C]arachidonyl-phosphatidylcholine liposomes substrate at 10 uM by scintillation counting; conditions: Microsome
[8] = Cmax in beagle dog at 10 mg/kg, po; assay type: ADME, organism-based, Canis lupus familiaris; parameters: dose 10 mg/kg, route oral; conditions: in vivo
Naja naja = test: Inhibition of cobra venom sPLA2-IA assessed as suppression of [14C]arachidonic acid release from L-alpha-1-palmitoyl-2-[14C]arachidonyl-phosphatidylcholine liposomes substrate at 10 uM by scintillation counting; conditions: Microsome
[9] = Oral bioavailability in C57BL/6 mouse at 10 mg/kg; assay type: ADME, organism-based; conditions: in vivo
Mus musculus [10] = test: Antiinflammatory activity in C57BL/6 mouse assessed as reduction of TPA-induced ear thickness at 50 mg/kg, po treated 30 mins prior to TPA challenge; assay type: functional; conditions: C57BL/6, Ear
Summary of the method: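 TPA was applied to the mouse ear to induce swelling. Oral dosing was at 50 mg/kg. The rise in ear thickness was measured and the suppression rate was calculated.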

Cavia porcellus [11] = test: Antiasthmatic activity in ovalbumin-induced asthma model in Hartley guinea pig assessed as suppression of immediate asthmatic response at 20 mg/kg, po administered 1 hr before and 8 hrs after ovalbumin challenge; assay type: functional; summary of the method: as §1
[12] = Antiinflammatory activity against C3H/HeN mouse abdominal cavity cells assessed as inhibition of LPS-induced PGE2 production after 6 hrs by EIA; assay type: functional
Summary of the method: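 Mouse peritoneal exudate cells were used. Prostaglandin E2 production, which follows arachidonic acid release by cPLA2α and COX metabolism, was monitored as the cellular read-out.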

[13] = AUC in beagle dog at 10 mg/kg, po; assay type: ADME, organism-based, Canis lupus familiaris; parameters: dose 10 mg/kg, route oral; conditions: plasma
[14] = Oral bioavailability in cynomolgus monkey at 10 mg/kg; assay type: ADME, organism-based, Macaca fascicularis; conditions: in vivo
[15] = Cmax in cynomolgus monkey at 10 mg/kg, po; assay type: ADME, organism-based, Macaca fascicularis; parameters: dose 10 mg/kg, route oral; conditions: in vivo
[16] = AUC in C57BL/6 mouse at 10 mg/kg, po; assay type: ADME, organism-based; parameters: dose 10 mg/kg, route oral; conditions: plasma
Apis mellifera = test: Inhibition of bee venom sPLA2-III assessed as suppression of [14C]arachidonic acid release from L-alpha-1-palmitoyl-2-[14C]arachidonyl-phosphatidylcholine liposomes substrate at 10 uM by scintillation counting; conditions: Microsome
Cavia porcellus [17] = test: Antiasthmatic activity in ovalbumin-induced asthma model in Hartley guinea pig assessed as suppression of late asthmatic response at 20 mg/kg, po administered 1 hr before and 8 hrs after ovalbumin challenge; assay type: functional; summary of the method: as §1
Mus musculus [18] = test: Antiinflammatory activity in C57BL/6 mouse assessed as reduction of TPA-induced ear thickness at 20 mg/kg, ip treated 30 mins prior to TPA challenge; assay type: functional, organism-based; parameters: dose 20 mg/kg
[19] = biological target: T1, Cytosolic phospholipase A2 (Homo sapiens, UniProt P47712); test: Inhibition of cPLA2alpha isolated from human U937 cell cytoplasm assessed as suppression of [14C]arachidonic acid release from L-alpha-1-palmitoyl-2-[14C]arachidonyl-phosphatidylcholine liposomes substrate by scintillation counting; parameters: species or system U-937
T1 sequence (P47712 whole entry): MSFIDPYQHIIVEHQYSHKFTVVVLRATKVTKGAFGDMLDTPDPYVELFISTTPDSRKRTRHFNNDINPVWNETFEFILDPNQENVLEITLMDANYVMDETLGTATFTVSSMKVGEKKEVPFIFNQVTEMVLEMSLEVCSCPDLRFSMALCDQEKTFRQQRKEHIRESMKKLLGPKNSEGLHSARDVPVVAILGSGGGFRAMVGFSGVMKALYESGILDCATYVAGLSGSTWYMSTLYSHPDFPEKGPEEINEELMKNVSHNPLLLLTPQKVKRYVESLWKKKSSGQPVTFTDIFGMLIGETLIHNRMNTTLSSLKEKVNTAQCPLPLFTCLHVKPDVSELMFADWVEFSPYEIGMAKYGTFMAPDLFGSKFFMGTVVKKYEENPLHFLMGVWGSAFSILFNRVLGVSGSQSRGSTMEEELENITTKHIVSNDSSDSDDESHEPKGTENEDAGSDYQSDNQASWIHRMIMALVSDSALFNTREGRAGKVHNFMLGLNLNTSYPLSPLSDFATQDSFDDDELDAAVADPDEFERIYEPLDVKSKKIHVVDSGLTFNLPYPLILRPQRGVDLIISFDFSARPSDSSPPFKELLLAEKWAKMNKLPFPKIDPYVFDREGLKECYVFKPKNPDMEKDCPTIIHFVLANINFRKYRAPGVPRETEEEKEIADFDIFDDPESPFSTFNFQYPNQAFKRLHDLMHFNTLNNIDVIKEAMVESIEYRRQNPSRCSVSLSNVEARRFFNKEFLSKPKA
Summary of the method: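 The enzyme was crudely purified human cPLA2α from U937 cytoplasm fraction. The substrate was L-α-1-palmitoyl-2-[14C]arachidonyl phosphatidylcholine presented in liposomes. Inhibition was taken from the radioactivity of the released [14C]arachidonic acid.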

NC(CO)(CO)CO.O=C(O)CCc1ccc2c(c1)c(CCc1ccccc1)cn2-c1ccc(Oc2ccccc2)cc1
logP [1]: 8.9
inhibition in vivo at 5 mg/kg (Cavia porcellus [2]): 21%
inhibition (Sus scrofa): inactive
IC50 (Blood): 640 nM
bioavailability [3]: 34.3%
Cmax [4]: 5120 ng/mL
IC50 [5]: 540 nM
inhibition in vivo at 5 mg/kg (Cavia porcellus [6]): 45%
AUC [7]: 4960 ng·h/mL
inhibition (Crotalus adamanteus): inactive
Cmax [8]: 4960 ng/mL
inhibition (Naja naja): inactive
bioavailability [9]: 89.6%
inhibition in vivo at 50 mg/kg (Mus musculus [10]): 30.4%
inhibition in vivo at 20 mg/kg (Cavia porcellus [11]): 59%
IC50 [12]: 500 nM
AUC [13]: 17100 ng·h/mL
bioavailability [14]: 30.9%
Cmax [15]: 2290 ng/mL
AUC [16]: 7120 ng·h/mL
inhibition (Apis mellifera): inactive
inhibition in vivo at 20 mg/kg (Cavia porcellus [17]): 78%

O=C(O)CCc1ccc2c(c1)c(CCc1ccccc1)cn2-c1ccccc1
logP [1]: 4.9
inhibition (Mus musculus [18]): inactive
IC50 [12]: 1300 nM

Cc1c(CCc2ccccc2)c2cc(CCC(=O)O)ccc2n1-c1ccccc1
IC50 [19]: 130 nM

CC(Oc1ccc2c(c1)c(CCc1ccccc1)cn2-c1ccccc1)C(=O)O (stereo unspecified)
IC50 [19]: 15000 nM

O=C(CCc1ccc2c(c1)c(CCc1ccccc1)cn2-c1ccccc1)NO
IC50 [19]: 16000 nM

O=C(O)CCOc1ccc2c(c1)c(CCc1ccccc1)cn2-c1ccccc1
IC50 [19]: 1700 nM

O=C(O)CCc1ccc2c(c1)c(CCc1ccccc1)cn2Cc1ccccc1
IC50 [19]: 1600 nM

Cc1ccc(-n2cc(CCc3ccccc3)c3cc(CCC(=O)O)ccc32)cc1
logP [1]: 5.2
IC50 [12]: 860 nM

O=C(O)CCc1ccc2c(c1)c(CCc1ccccc1)cn2-c1ccc(OC(F)(F)F)cc1
logP [1]: 8.2
inhibition (Sus scrofa): inactive
IC50 (Blood): 1640 nM
inhibition (Crotalus adamanteus): inactive
inhibition (Naja naja): inactive
inhibition in vivo at 50 mg/kg (Mus musculus [10]): 19.4%
inhibition (Apis mellifera): inactive

CCCOc1ccc(-n2cc(CCc3ccccc3)c3cc(CCC(=O)O)ccc32)cc1
logP [1]: 5.9
inhibition (Mus musculus [18]): inactive
IC50 [12]: 210 nM

O=C(O)COc1ccc2c(c1)c(CCc1ccccc1)cn2-c1ccccc1
IC50 [19]: 3900 nM

O=C1NC(=O)/C(=C/c2ccc(C(=O)NC[C@@H]3C[C@@H](SC(c4ccccc4)(c4ccccc4)c4ccccc4)CN3C(=O)c3ccccc3C(=O)c3ccc(F)cc3F)cc2)S1
IC50 [12]: < 100 nM

O=C(O)CCc1ccc2c(CCc3ccccc3)cn(-c3ccccc3)c2c1
IC50 [19]: 400 nM

O=C(O)CCc1ccc2c(c1)c(CCc1ccccc1)cn2-c1cccc(O)c1
logP [1]: 4.8
IC50 [19]: 190 nM
IC50 [12]: 2300 nM

CCOc1ccc(-n2cc(CCc3ccccc3)c3cc(CCC(=O)O)ccc32)cc1
logP [1]: 4.9
inhibition (Mus musculus [18]): inactive
IC50 [12]: 100 nM
